Experimental data as given in ChEMBL document CHEMBL3774311, “Synthesis and in vitro antitumour activity of tiazofurin analogues with nitrogen functionalities at the C-2' position” (Eur J Med Chem, 2016).
pIC50: −log10 of the molar value.

Legend:
[1] = system: K562; experiment: Antiproliferative activity against human K562 cells after 72 hrs by MTT assay; assay type: functional, cell-based
Procedure, shortened: (§1)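 Human tumour lines and MRC-5 foetal lung fibroblasts (normal-cell comparator) exposed to compounds for 72 h; viability read by standard MTT assay. IC50 taken as concentration inhibiting growth by 50% versus untreated control; means of three independent experiments, coefficients of variation under 10%.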

[2] = Antiproliferative activity against human HL60 cells after 72 hrs by MTT assay; assay type: functional, cell-based, HL-60; procedure, shortened: as §1
[3] = system: Jurkat; experiment: Antiproliferative activity against human Jurkat cells after 72 hrs by MTT assay; assay type: functional, cell-based; procedure, shortened: as §1
[4] = system: Raji; experiment: Antiproliferative activity against human Raji cells after 72 hrs by MTT assay; assay type: functional, cell-based; procedure, shortened: as §1
[5] = system: HT-29; experiment: Antiproliferative activity against human HT-29 cells after 72 hrs by MTT assay; assay type: functional, cell-based; conditions: HT-29, 72 h; procedure, shortened: as §1
[6] = system: MCF7; experiment: Antiproliferative activity against human MCF7 cells after 72 hrs by MTT assay; assay type: functional, cell-based; conditions: MCF7, 72 h; procedure, shortened: as §1
[7] = system: HeLa; experiment: Antiproliferative activity against human HeLa cells after 72 hrs by MTT assay; assay type: functional, cell-based; procedure, shortened: as §1
[8] = system: MRC5; experiment: Cytotoxicity against human MRC5 cells after 72 hrs by MTT assay; assay type: cell-based; conditions: MRC5, 72 h; procedure, shortened: as §1
[9] = system: K562; experiment: Induction of cell cycle arrest in human K562 cells assessed as accumulation at Sub-G1 phase after 24 hrs by propidium iodide staining-based flow cytometry (reference value: 1.05%); assay type: functional
Procedure, shortened: (§2)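 Exponentially growing K562 cells treated 24 or 72 h; cells stained with propidium iodide and cell-cycle distribution (sub-G1, G0/G1, S, G2/M, %) measured by flow cytometry; untreated cells as control.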

[10] = system: K562; experiment: Induction of cell cycle arrest in human K562 cells assessed as accumulation at Sub-G1 phase after 72 hrs by propidium iodide staining-based flow cytometry (reference value: 3.04%); assay type: functional; procedure, shortened: as §2
[11] = system: K562; experiment: Induction of cell cycle arrest in human K562 cells assessed as accumulation at G0/G1 phase after 24 hrs by propidium iodide staining-based flow cytometry (reference value: 36.28%); assay type: functional; procedure, shortened: as §2
[12] = system: K562; experiment: Induction of cell cycle arrest in human K562 cells assessed as accumulation at G0/G1 phase after 72 hrs by propidium iodide staining-based flow cytometry (reference value: 45.92%); assay type: functional; procedure, shortened: as §2
[13] = system: K562; experiment: Induction of cell cycle arrest in human K562 cells assessed as accumulation at S phase after 24 hrs by propidium iodide staining-based flow cytometry (reference value: 48.38%); assay type: functional; procedure, shortened: as §2
[14] = system: K562; experiment: Induction of cell cycle arrest in human K562 cells assessed as accumulation at S phase after 72 hrs by propidium iodide staining-based flow cytometry (reference value: 35.73%); assay type: functional; procedure, shortened: as §2
[15] = system: K562; experiment: Induction of cell cycle arrest in human K562 cells assessed as accumulation at G2/M phase after 24 hrs by propidium iodide staining-based flow cytometry (reference value: 14.29%); assay type: functional; procedure, shortened: as §2
[16] = system: K562; experiment: Induction of cell cycle arrest in human K562 cells assessed as accumulation at G2/M phase after 72 hrs by propidium iodide staining-based flow cytometry (reference value: 15.31%); assay type: functional; procedure, shortened: as §2
[17] = system: K562; experiment: Induction of specific apoptosis in human K562 cells after 24 hrs by annexin V-FITC/propidium iodide staining based flow cytometry; assay type: functional; set-up: concentration or dose not given beside the values
Procedure, shortened: (§3)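 K562 cells treated 24 or 72 h, double-stained with Annexin V-FITC/PI and analysed by flow cytometry to give percentages of live, apoptotic and necrotic cells; apoptotic and necrotic responses expressed as specific apoptosis or specific necrosis (%).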

[18] = system: K562; experiment: Induction of specific apoptosis in human K562 cells after 72 hrs by annexin V-FITC/propidium iodide staining based flow cytometry; assay type: functional; set-up: concentration or dose not given beside the values; procedure, shortened: as §3
[19] = system: K562; experiment: Induction of specific necrosis in human K562 cells after 24 hrs by annexin V-FITC/propidium iodide staining based flow cytometry; assay type: functional; set-up: concentration or dose not given beside the values; procedure, shortened: as §3
[20] = system: K562; experiment: Induction of specific necrosis in human K562 cells after 72 hrs by annexin V-FITC/propidium iodide staining based flow cytometry; assay type: functional; set-up: concentration or dose not given beside the values; procedure, shortened: as §3
[21] = system: K562; experiment: Induction of apoptosis in human K562 cells assessed as necrotic cells after 24 hrs by annexin V-FITC/propidium iodide staining based flow cytometry (reference value: 1.50%); assay type: functional; procedure, shortened: as §3
[22] = system: K562; experiment: Induction of apoptosis in human K562 cells assessed as late apoptotic cells after 24 hrs by annexin V-FITC/propidium iodide staining based flow cytometry (reference value: 4.58%); assay type: functional; procedure, shortened: as §3
[23] = system: K562; experiment: Induction of apoptosis in human K562 cells assessed as living cells after 24 hrs by annexin V-FITC/propidium iodide staining based flow cytometry (reference value: 85.85%); assay type: functional; procedure, shortened: as §3
[24] = system: K562; experiment: Induction of apoptosis in human K562 cells assessed as early apoptotic cells after 24 hrs by annexin V-FITC/propidium iodide staining based flow cytometry (reference value: 8.09%); assay type: functional; procedure, shortened: as §3
[25] = system: K562; experiment: Induction of apoptosis in human K562 cells assessed as necrotic cells after 72 hrs by annexin V-FITC/propidium iodide staining based flow cytometry (reference value: 7.23%); assay type: functional; procedure, shortened: as §3
[26] = system: K562; experiment: Induction of apoptosis in human K562 cells assessed as late apoptotic cells after 72 hrs by annexin V-FITC/propidium iodide staining based flow cytometry (reference value: 5.24%); assay type: functional; procedure, shortened: as §3
[27] = system: K562; experiment: Induction of apoptosis in human K562 cells assessed as living cells after 72 hrs by annexin V-FITC/propidium iodide staining based flow cytometry (reference value: 84.31%); assay type: functional; procedure, shortened: as §3
[28] = system: K562; experiment: Induction of apoptosis in human K562 cells assessed as early apoptotic cells after 72 hrs by annexin V-FITC/propidium iodide staining based flow cytometry (reference value: 3.22%); assay type: functional; procedure, shortened: as §3
[29] = system: K562; experiment: Induction of apoptosis in human K562 cells assessed as Bcl2 protein level after 24 hrs by Western blotting method (reference value: 22.81%); assay type: functional
[30] = system: K562; experiment: Induction of apoptosis in human K562 cells assessed as Bax protein level after 24 hrs by Western blotting method (reference value: 16.13%); assay type: functional
[31] = system: K562; experiment: Induction of apoptosis in human K562 cells assessed as caspase 3 level after 24 hrs by Western blotting method (reference value: 42.77%); assay type: functional
[32] = system: K562; experiment: Induction of apoptosis in human K562 cells assessed as cleaved PARP level after 24 hrs by Western blotting method (reference value: 36.17%); assay type: functional
[33] = system: K562; experiment: Induction of apoptosis in human K562 cells assessed as Bcl2 protein level after 72 hrs by Western blotting method (reference value: 7.90%); assay type: functional
[34] = system: K562; experiment: Induction of apoptosis in human K562 cells assessed as Bax protein level after 72 hrs by Western blotting method (reference value: 32.81%); assay type: functional
[35] = system: K562; experiment: Induction of apoptosis in human K562 cells assessed as caspase 3 level after 72 hrs by Western blotting method (reference value: 17.05%); assay type: functional
[36] = system: K562; experiment: Induction of apoptosis in human K562 cells assessed as cleaved PARP level after 72 hrs by Western blotting method (reference value: 18.36%); assay type: functional
[37] = Antiproliferative activity against human HL60 cells after 24 hrs; assay type: functional, cell-based; conditions: HL-60, 24 h

pIC50 [3]	pIC50 [5]	pIC50 [6]	Compound	pIC50 [8]	Activity [9] [%]	Activity [10] [%]	Activity [11] [%]	Activity [12] [%]	Activity [13] [%]	Activity [14] [%]	Activity [15] [%]	Activity [16] [%]	Activity [17] [%]	Activity [18] [%]	Activity [19] [%]	Activity [20] [%]	Activity [21] [%]	Activity [22] [%]	Activity [23] [%]	Activity [24] [%]	also measured
< 4.00	< 4.00	< 4.00	NC(=O)c1csc([C@@H]2O[C@H](CO)[C@@H](O)[C@H]2N)n1	< 4.00	1.4	13.52	32.21	40.24	46.33	34.08	20.06	12.16	17.57	33.39	4.97	7.11	6.48	10.18	71.33	12.02	pIC50 ([1]; k562): 6.29; pIC50 ([2]; hl-60): 4.91; pIC50 ([4]; raji): 5.59; pIC50 ([7]; hela): 6.82; Activity [25]: 8.02%; Activity [26]: 66.51%; Activity [27]: 2.92%; Activity [28]: 22.56%; Activity [29]: 9.06%; Activity [30]: 3.52%; Activity [31]: 22.07%; Activity [32]: 10.01%; Activity [33]: 3.21%; Activity [34]: 112.54%; Activity [35]: 38.2%; Activity [36]: 11.32%
7.52	7.70	4.70	NC(=O)c1csc([C@@H]2O[C@H](CO)[C@@H](O)[C@H]2NC(=O)c2ccccc2)n1	7.30	6.12	11.29	39.08	44.1	49.13	34.11	5.67	10.5	29	50.41	11.71	6.86	13.22	26.45	53.81	6.54	pIC50 ([1]; Homo sapiens, K562, 72 h): 7.70; pIC50 ([2]; Homo sapiens, HL-60, 72 h): 4.69; pIC50 ([4]; Homo sapiens, Raji, 72 h): 8.00; pIC50 ([7]; Homo sapiens, HeLa, 72 h): < 4.00; Activity [25]: 7.35%; Activity [26]: 80.99%; Activity [27]: 3.74%; Activity [28]: 7.94%; Activity [29]: 64.31%; Activity [30]: 30.99%; Activity [31]: 93.34%; Activity [32]: 57.9%; Activity [33]: 15.94%; Activity [34]: 95.1%; Activity [35]: 27.61%; Activity [36]: 63.83%; pIC50 [37]: 6.92
